Data reported in ChEMBL document CHEMBL4138058, “Design and synthesis of novel selective estrogen receptor degradation inducers based on the diphenylheptane skeleton” (Medchemcomm, 2017).

Key:
Format in all cases: cell-based
[1] = target: T1, Androgen receptor (Homo sapiens) (UniProt P10275); assay: Downregulation of androgen receptor expression in human MCF7 cells at 1 uM after 6 hrs in presence of proteasome inhibitor MG132 by Western blot method relative to lamin B
T1 sequence (whole entry): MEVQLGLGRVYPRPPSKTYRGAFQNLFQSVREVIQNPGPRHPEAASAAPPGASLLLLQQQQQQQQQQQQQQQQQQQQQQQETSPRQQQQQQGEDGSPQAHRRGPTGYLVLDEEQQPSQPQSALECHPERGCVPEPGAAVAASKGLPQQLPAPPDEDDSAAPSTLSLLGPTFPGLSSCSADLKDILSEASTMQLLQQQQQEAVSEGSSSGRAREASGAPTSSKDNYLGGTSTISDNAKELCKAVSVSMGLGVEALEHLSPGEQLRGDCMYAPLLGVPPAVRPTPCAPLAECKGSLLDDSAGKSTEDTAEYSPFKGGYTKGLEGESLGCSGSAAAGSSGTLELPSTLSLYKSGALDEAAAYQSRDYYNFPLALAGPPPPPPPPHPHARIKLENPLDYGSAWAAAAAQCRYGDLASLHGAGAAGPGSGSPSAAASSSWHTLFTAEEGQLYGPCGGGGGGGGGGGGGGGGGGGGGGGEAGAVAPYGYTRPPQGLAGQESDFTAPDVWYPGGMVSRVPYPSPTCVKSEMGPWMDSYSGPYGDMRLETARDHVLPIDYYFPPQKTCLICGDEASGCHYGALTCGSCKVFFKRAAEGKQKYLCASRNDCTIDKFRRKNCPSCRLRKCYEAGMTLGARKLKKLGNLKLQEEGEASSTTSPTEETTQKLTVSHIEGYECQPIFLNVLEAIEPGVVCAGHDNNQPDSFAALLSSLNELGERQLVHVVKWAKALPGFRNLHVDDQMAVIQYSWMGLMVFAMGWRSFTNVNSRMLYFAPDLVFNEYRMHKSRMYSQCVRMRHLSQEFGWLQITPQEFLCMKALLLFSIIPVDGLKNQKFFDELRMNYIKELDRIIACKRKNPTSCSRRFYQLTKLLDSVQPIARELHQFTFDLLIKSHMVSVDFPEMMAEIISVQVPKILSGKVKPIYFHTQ
Outline: (§1)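 MCF-7 cells kept in DMEM with 10% FBS, kanamycin and 10 μg/mL insulin, then exposed to compounds for 6 h. Lysates made in SDS buffer (0.1 M Tris-HCl pH 8.0, 10% glycerol, 1% SDS), boiled, BCA-normalized and run on SDS-PAGE. Blots probed with anti-ERα, AR, AhR or VDR and β-actin or lamin B. Chemiluminescence quantified as target/loading-protein ratio; means ± S.E., n=3.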

[2] = target: T2, Estrogen receptor (Homo sapiens) (UniProt P03372); assay: Downregulation of ERalpha expression in human MCF7 cells at 10 uM after 6 hrs by Western blot method relative to lamin B; outline: as §1
T2 sequence (whole entry): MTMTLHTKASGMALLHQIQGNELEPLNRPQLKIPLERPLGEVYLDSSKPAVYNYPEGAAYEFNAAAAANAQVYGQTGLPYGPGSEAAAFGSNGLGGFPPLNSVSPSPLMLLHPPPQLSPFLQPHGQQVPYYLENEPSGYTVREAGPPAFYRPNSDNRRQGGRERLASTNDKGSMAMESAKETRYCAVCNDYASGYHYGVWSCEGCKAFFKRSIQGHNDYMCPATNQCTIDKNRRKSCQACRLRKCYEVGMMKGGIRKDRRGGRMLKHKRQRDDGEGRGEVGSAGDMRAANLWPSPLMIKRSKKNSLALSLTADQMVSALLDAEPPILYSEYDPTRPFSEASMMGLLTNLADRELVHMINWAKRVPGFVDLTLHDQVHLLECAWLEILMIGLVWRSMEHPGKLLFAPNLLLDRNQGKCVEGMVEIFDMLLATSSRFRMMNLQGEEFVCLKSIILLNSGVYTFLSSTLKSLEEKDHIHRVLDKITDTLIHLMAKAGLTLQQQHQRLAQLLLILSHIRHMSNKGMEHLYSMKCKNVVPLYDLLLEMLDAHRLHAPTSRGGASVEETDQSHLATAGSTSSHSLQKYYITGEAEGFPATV

[3] = target: T3, Vitamin D3 receptor (Homo sapiens) (UniProt P11473); assay: Downregulation of VDR expression in human MCF7 cells at 10 uM after 6 hrs in presence of proteasome inhibitor MG132 by Western blot method relative to lamin B; outline: as §1
T3 sequence (whole entry): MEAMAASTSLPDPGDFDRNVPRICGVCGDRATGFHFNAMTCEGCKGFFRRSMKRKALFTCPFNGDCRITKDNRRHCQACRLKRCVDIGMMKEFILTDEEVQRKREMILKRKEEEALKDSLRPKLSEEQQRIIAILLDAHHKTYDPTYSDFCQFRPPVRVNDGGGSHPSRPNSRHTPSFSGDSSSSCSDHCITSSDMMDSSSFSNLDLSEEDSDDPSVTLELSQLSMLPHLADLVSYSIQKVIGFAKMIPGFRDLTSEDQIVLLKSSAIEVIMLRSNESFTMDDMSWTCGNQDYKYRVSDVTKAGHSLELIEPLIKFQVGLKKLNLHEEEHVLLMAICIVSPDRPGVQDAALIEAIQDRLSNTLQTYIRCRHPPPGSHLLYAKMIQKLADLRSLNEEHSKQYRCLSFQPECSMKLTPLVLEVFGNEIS

[4] = target: T1, Androgen receptor (Homo sapiens); assay: Downregulation of androgen receptor expression in human MCF7 cells at 3 uM after 6 hrs by Western blot method relative to lamin B; outline: as §1

Activity [1]: 96%
Activity [2]: 32 to 44%
Activity [3]: 86%
Activity [4]: 106%
Structure (SMILES): CCCCCCCCCCNCCOc1ccc(C(CCC)(CCC)c2ccc(O)c(C)c2)cc1C
